For series [1], the system named is pSwi6 (CKII-phosphorylated Swi6) (Schizosaccharomyces pombe). In words: fluorescence polarization. As to conditions: histone H3 Kc9me3 (methyl-lysine analog).
The subject of series [2] is pSwi6 S18/24A (CKII-phosphorylated) (Schizosaccharomyces pombe). The series is described as follows: fluorescence polarization.
Series [3] concerns spreading 'orange' reporter (mKO2). The series is described as follows: Flow cytometry, MAT ΔREIII HSS 'orange' spreading reporter. The following applies: for spreading phenotype: Figure 3E-J run (fully separate from Figure 1). The class given is cell-based, Schizosaccharomyces pombe. An outline of the steps: (§1)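 Strains from −80°C stocks were revived on YES plates. Cells were grown overnight in 200 μL YES at 32°C to saturation. The next morning they were diluted 1:25 in YES into mid-log phase and analysed by flow cytometry for single-cell reporter fluorescence. Compensation and analysis followed a prior protocol.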

In series [4] the test system is nucleation 'green' reporter (SF-GFP). The series is described as follows: Flow cytometry, MAT ΔREIII HSS 'green' nucleation reporter. The class given is cell-based, Schizosaccharomyces pombe. The following applies: separate experiment with Δckb1, SFigure 1J–L. The gist of the method: as §1
Series [5] concerns unpSwi6 (unphosphorylated Swi6) (Schizosaccharomyces pombe). The series is described as follows: fluorescence polarization. The following applies: histone H3K9 unmethylated.
In series [6] the test system is H3K9me3 peptide (fluoresceinated H3 1-20). The following applies: H3K9me3 vs H3K9me0 peptide; ref Canzio et al. 2011; cited from earlier work.
A further series deals with H3Kc9me3 mononucleosomes. In words: Fluorescence polarization, H3Kc9me3. The format is binding. As to conditions: for specificity for H3K9me3 mark on nucleosomes: H3Kc9me3 vs H3K9me0 nucleosomes; for tighter binding to H3Kc9me3 nucleosome than to H3K9me3 peptide: Kd nucleosome vs Kd tail peptide.
The test system of another series is genomic loci. The series is described as follows: anti-pS18-pS24 ChIP-seq. The format is cell-based, S. pombe. The following applies: wildtype; SFigure 8F. An outline of the steps:
(§2)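 FLAG ChIP: strains express FLAG-tagged Swi6 variants; IP with M2 anti-FLAG. pS18-pS24 ChIP: untagged strains; IP with anti-pS18-pS24 antibody; lysis buffer also contains 0.1 mM orthovanadate and 60 mM β-glycerophosphate. Both: grown to saturation in YES at 32°C, then 2 h at 18°C. 600×10^6 cells fixed with 1.5 mM EGS (30 min), then 1% formaldehyde (30 min). Drosophila spike-in added; three technical replicates; spike-in-adjusted cpm.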

Series [7] deals with H3K9me3 peptide (fluoresceinated H3 1-20). In words: Fluorescence polarization, H3K9me3 tail peptide. The format is binding. The gist of the method: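 Fluoresceinated H3 1–20 K9me3 or K9me0 peptide was fixed at 100 nM. Purified Swi6, unphosphorylated or CK2-phosphorylated, was titrated at 0–200 μM. Fluorescence polarization was read at ex 485 / em 528 nm; Kd derived by curve fitting.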

The series “SEC-MALS + cross-linking” concerns the molecule itself. In words: SEC-MALS + cross-linking.
The test system of series [8] is genomic loci (nucleators, spreading zones, euchromatin). The series is described as follows: FLAG-Swi6 ChIP-seq. The format is cell-based, S. pombe. As to conditions: for FLAG-Swi6 accumulation at nucleation sites versus wildtype: spike-in normalized, Figure 5B. The gist of the method:
as §2

Another series relates to heterochromatin foci. In words: Swi6-GFP live cell imaging of nuclear foci. The following applies: Figure 4E,F. The class given is cell-based, S. pombe. An outline of the steps:
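Swi6-GFP strains in a Sad1-mKO2 background were grown on YES 225 agar at 32°C for 3–5 days. Cells were then cultured in liquid YES 225 at 30°C with 250 rpm shaking to OD 0.2–0.6 before live-cell imaging.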

The next series relates to H3K9me3. In words: H3K9me3 ChIP-seq. The format is cell-based, S. pombe. An outline of the steps: (§3)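 Cells were grown overnight in YES at 32°C to saturation, diluted to OD 0.03 and grown to OD 1. 300×10^6 cells were fixed with 1% formaldehyde only and quenched with glycine. Chromatin was bead-beaten and sheared, then immunoprecipitated overnight at 4°C with anti-H3K9me2 or anti-H3K9me3. Reverse-crosslinked with proteinase K at 65°C. 40 bp paired-end reads; ChIP/input signal, mean of three repeats with 95% CI.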

For another series, the system named is H3K9me2. In words: H3K9me2 ChIP-seq. The format is cell-based, S. pombe. An outline of the steps:
as §3

[9] abbreviates: MAT ΔREIII HSS, mean of three repeats.

Here are results for 14 molecules from PMC11565791 (bioRxiv, 2025).

Residue numbers refer to the chain shown, from its start. Names and notes keep the numbering of the source.

In turn, “H3Kc9me3 (MLA) mononucleosome, 601 DNA 147 bp” registered a binding signal (relative Kd (reference)) in [1] of 1. Besides, the binding signal (relative Kd (pSwi6 on H3Kc9me3 = 1)) in [2] (histone H3 Kc9me3 (methyl-lysine analog)) was 0.38.
Consider “wildtype swi6: wildtype swi6 open reading frame in MAT ΔREIII HSS strain [reference compound]”, for which, in series [3] (separate experiment with Δckb1, SFigure 1J–L), the “'orange' (spreading) reporter cells ON” value came out at 7.04%. Further, the “'green' (nucleation) reporter cells ON” value in [4] was found to be 0.36%.
Take H3K9me0 mononucleosome, 601 DNA 147 bp: the Kd in series [5] is 2330 nM. Further, the binding signal (relative Kd (pSwi6 on H3Kc9me3 = 1)) in [2] (histone H3K9 unmethylated) amounted to 1.67.
With “unpSwi6: recombinant Swi6 expressed in E. coli without CKII, His tag removed by TEV”, the “specificity for H3K9me3 peptide, previously reported” value in series [6] is on record as ~ 130 X. Moreover, in the series with H3Kc9me3 mononucleosomes, the “specificity for H3K9me3 mark on nucleosomes” value came to 19.4 X and the “tighter binding to H3Kc9me3 nucleosome than to H3K9me3 peptide” value worked out at 68 X.
As for “FLAG-Swi6: 3XFLAG tagged wildtype Swi6 at endogenous locus”, the “pS18-pS24 pool versus overall FLAG-Swi6 accumulation” value in the series on genomic loci was “no significant differences in accumulation between the overall Swi6 pool and the pS18-pS24 pool”.
“pSwi6: Swi6 co-expressed with Casein Kinase II (CKII) in E. coli”: the “specificity for H3K9me3 peptide” value in series [7] (H3K9me3 vs H3K9me0 peptide) is reported as ~ 93 X. In addition, the “preference for H3K9me3 versus H3K9me2 peptides” value in series [7] (SFigure 4C) was ~ 2.2 X. Besides, the “decrease in nucleosome affinity by phosphorylation, overall (pSwi6 vs unpSwi6)” value in the series on H3Kc9me3 mononucleosomes (Figure 4D) is 12 X. Moreover, in the series with H3Kc9me3 mononucleosomes, the “specificity for H3K9me3 mark on nucleosomes” value came to 19 X and the “tighter binding to H3Kc9me3 nucleosome than to H3K9me3 peptide” value is recorded as 1.7 X.

B1: phosphorylated Swi6 (pSwi6) (natural protein)
chain: MKKGGVRSYRRSSTSKRSVIDDDSEPELPSMTKEAIASHKADSGSSDNEVESDHESKSSSKKLKENAKEEEGGEEEEEDEYVVEKVLKHRMARKGGGYEYLLKWEGYDDPSDNTWSSEADCSGCKQLIEAYWNEHGGRPEPSKRKRTARPKKPEAKEPSPKSRKTDEDKHDKDSNEKIEDVNEKTIKFADKSQEEFNENGPPSGQPNGHIESDNESKSPSQKESNESEDIQIAETPSNVTPKKKPSPEVPKLPDNRELTVKQVENYDSWEDLVSSIDTIERKDDGTLEIYLTWKNGAISHHPSTITNKKCPQKMLQFYESHLTFRENE
For the molecule B1, the “stoichiometry N” value in the series “SEC-MALS + cross-linking” turned out to be 8.

B2: FLAG-Swi6^6S/A: 3XFLAG tagged Swi6 S18/24/117–220A (protein, UniProt P40381 1-328, looked up, variant S18A S24A S117A S192A S212A S220A)
Chromatin-associated protein …: B1 chain with S18A, S24A, S117A, S192A, S212A, S220A
modifications: 3XFLAG tag
As to B2, in series [8], the “FLAG-Swi6 accumulation at nucleation sites versus wildtype” value was “decline in accumulation”.

B3: Swi6^S18/24A-GFP: C-terminally super fold-GFP tagged Swi6 S18/24A (protein, UniProt P40381 1-328, looked up, variant S18A S24A)
Chromatin-associated protein …: B1 chain with S18A, S24A
modifications: C-terminal superfolder GFP tag
For the molecule B3, in the series on heterochromatin foci, the “partitioning relative to heterochromatin foci” value is “partition away from heterochromatin foci”.

B4: Swi6^6S/A -GFP: C-terminally super fold-GFP tagged Swi6 6S/A (protein, UniProt P40381 1-328, looked up, variant S18A S24A S117A S192A S212A S220A)
Chromatin-associated protein …: B1 chain with S18A, S24A, S117A, S192A, S212A, S220A
modifications: C-terminal superfolder GFP tag
Turning to B4, the “partitioning relative to heterochromatin foci” value in the series on heterochromatin foci is reported as “partition away from heterochromatin foci”.

B5: swi6^loopX-S18/24A: double mutant of loopX and S18/24A (protein, UniProt P40381 1-328, looked up, variant S18A S24A R93A K94A)
Chromatin-associated protein …: B1 chain with S18A, S24A, R93A, K94A
In the case of B5, in series [3], the “spreading phenotype” value is listed as “largely mimics that of swi6^S18/24A”.

B6: swi6^S18/24A: swi6 mutant S18A and S24A (protein, UniProt P40381 1-328, looked up, variant S18A S24A)
Chromatin-associated protein …: B1 chain with S18A, S24A
As to B6, in the series with H3K9me3 (setting [9]), the “H3K9me3 level at MAT locus” value is “much more closely mirrored Δswi6”. Besides, in the series with H3K9me3 (heterochromatin island mei4, SFigure 3A), the “H3K9me2 and H3K9me3 at mei4” value is on record as “no distinguishable differences”. Besides, in the series on H3K9me2 (300bp bins, SFigure 2), the “H3K9me2 in nucleators versus wildtype” value is given as “H3K9me2 is elevated in almost all nucleators”. Besides, the “H3K9me2 level at MAT locus” value with H3K9me2 (setting [9]) is listed as “maintained similar levels of H3K9me2 to wildtype swi6”. In the series on H3K9me2 (tel IIR, relative to wildtype), the “distance to the left of tlh2 at which H3K9me2 levels begin to drop” value is recorded as ~ 6.4 kb. Moreover, the “spreading phenotype” value in series [3] is on record as “more severe spreading defect than the oligomerization surface mutants alone”.

B7: FLAG-Swi6^S18/24A: 3XFLAG tagged Swi6 S18/24A (protein, UniProt P40381 1-328, looked up, variant S18A S24A)
Chromatin-associated protein …: B1 chain with S18A, S24A
modifications: 3XFLAG tag
Turning to B7, the “FLAG-Swi6 accumulation at nucleation sites versus wildtype” value in [8] was “decline in accumulation”. For the same molecule, in series [8] (versus wildtype, Figure 5E, SFigure 7A), the “FLAG-Swi6 accumulation at cen I & II” value is recorded as “accumulates less than wildtype within previously mapped siRNA generating centers”. The “FLAG-Swi6 accumulation at H3K9me2-negative loci” value in series [8] (versus wildtype, Figure 5F,G) is listed as “accumulates above wildtype at several H3K9me2 negative loci”.

B8: swi6^loopX: ARK loop in the CD mutant (R93A and K94A) (protein, UniProt P40381 1-328, looked up, variant R93A K94A)
Chromatin-associated protein …: B1 chain with R93A, K94A
Turning to B8, in [3], the “spreading phenotype” value is recorded as “moderate spreading defect”.
